Measured values published in ChEMBL document CHEMBL2346574, “Evaluation of (Z)-2-((1-benzyl-1H-indol-3-yl)methylene)-quinuclidin-3-one analogues as novel, high affinity ligands for CB1 and CB2 cannabinoid receptors” (Bioorg Med Chem Lett, 2013).

Experiments:
[1] = biological target: Cannabinoid receptor 2 (Homo sapiens, UniProt P34972); assay: Displacement of [3H]CP 55940 from human CB2 receptor expressed in CHO cells after 90 mins by liquid scintillation counting; type: cell-based
Outline: (§1)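 Competition binding with 0.2 nM [3H]CP-55,940 and 5 mM MgCl2, in triplicate per concentration, using 50 mM Tris with 0.05% BSA and 0.1% ethanol/0.1% DMSO. CB1 used mouse whole-brain membranes and CB2 used CHO-hCB2 membranes. […] GF/B filtration, ice-cold washes, scintillation counting. Specific binding taken as percent of no-competitor.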

[2] = biological target: Cannabinoid receptor 1 (Mus musculus, UniProt P47746); assay: Displacement of [3H]CP 55940 from CB1 receptor in mouse whole brain membrane homogenates after 90 mins by liquid scintillation counting; type: cell membranes; outline: as §1
[3] = Selectivity ratio of Ki for CB1 receptor in mouse whole brain membrane homogenates to Ki for human CB2 receptor; type: cell membranes

Cannabinoid receptor 1, sequence (P47746 whole entry): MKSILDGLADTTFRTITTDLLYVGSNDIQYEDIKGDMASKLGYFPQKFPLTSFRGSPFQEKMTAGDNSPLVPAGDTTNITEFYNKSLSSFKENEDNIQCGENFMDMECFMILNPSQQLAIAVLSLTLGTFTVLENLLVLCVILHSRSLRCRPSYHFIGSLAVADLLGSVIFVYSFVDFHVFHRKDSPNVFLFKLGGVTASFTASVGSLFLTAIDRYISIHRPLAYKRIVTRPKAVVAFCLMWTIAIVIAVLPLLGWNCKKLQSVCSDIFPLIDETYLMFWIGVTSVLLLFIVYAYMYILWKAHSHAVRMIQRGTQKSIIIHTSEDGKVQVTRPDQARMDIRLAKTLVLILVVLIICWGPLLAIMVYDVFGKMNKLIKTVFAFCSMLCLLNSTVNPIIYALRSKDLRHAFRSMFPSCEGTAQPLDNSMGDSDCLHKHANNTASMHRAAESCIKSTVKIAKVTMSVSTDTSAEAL
Cannabinoid receptor 2, sequence (P34972 whole entry): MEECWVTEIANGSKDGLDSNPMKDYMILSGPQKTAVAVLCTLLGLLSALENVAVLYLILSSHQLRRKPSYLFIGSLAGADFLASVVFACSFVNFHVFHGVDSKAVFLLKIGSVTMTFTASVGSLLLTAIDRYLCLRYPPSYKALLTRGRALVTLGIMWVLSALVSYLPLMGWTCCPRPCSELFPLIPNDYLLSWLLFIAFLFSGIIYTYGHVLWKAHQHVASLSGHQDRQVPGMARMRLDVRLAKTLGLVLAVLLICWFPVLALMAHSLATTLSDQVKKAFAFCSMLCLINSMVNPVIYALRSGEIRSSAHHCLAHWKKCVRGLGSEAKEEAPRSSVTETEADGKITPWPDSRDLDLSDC

SMILES	Ki [1]	Ki [2]	Ratio Ki [3]
O=C1/C(=C/c2cn(Cc3ccccc3)c3ccccc23)N2CCC1CC2	11.7 nM	135 nM	–
O=C1/C(=C/c2cn(Cc3ccc(Cl)cc3)c3ccccc23)N2CCC1CC2	20.3 nM	31.7 nM	–
COC(=O)c1ccc2c(/C=C3/C(=O)C4CCN3CC4)cn(Cc3ccccc3)c2c1	2.5 nM	85.7 nM	34
O/N=C1/C(=C/c2cn(Cc3ccc(Cl)cc3)c3ccccc23)N2CCC1CC2	–	95.7 nM	–
O=C1/C(=C/c2cn(Cc3ccc(F)cc3)c3ccccc23)N2CCC1CC2	1.33 nM	9.23 nM	–
COC(=O)c1ccc(Cn2cc(/C=C3/C(=O)C4CCN3CC4)c3ccccc32)cc1	588 nM	953 nM	–
N#Cc1ccc(Cn2cc(/C=C3/C(=O)C4CCN3CC4)c3ccccc32)cc1	114 nM	55.3 nM	–
OC1/C(=C/c2cn(Cc3ccc(Cl)cc3)c3ccccc23)N2CCC1CC2 (racemic)	–	85.3 nM	–
O=C1/C(=C/c2cn(Cc3ccccc3Br)c3ccccc23)N2CCC1CC2	333 nM	629 nM	–
OC1/C(=C/c2cn(Cc3ccccc3)c3ccccc23)N2CCC1CC2 (racemic)	55.3 nM	540 nM	–
O/N=C1/C(=C/c2cn(Cc3ccccc3)c3ccccc23)N2CCC1CC2	68.6 nM	357 nM	–
